# Source: PubChem BioAssay (Johns Hopkins Ion Channel Center)
# A selection: hits, their analogues and other compounds. The true share with any hit is near 3.5%.
# MrgX1 agonist: agonists of human MrgX1 receptor, primary screen, HEK293 cells, Fluo-4 calcium flux; Fluo-4 calcium fluorescence, agonist mode; stronger effect = higher value; AID 588627, 2011; hit rate 0.44% among 310,000; Mas-related G-protein coupled receptor member X1 (Homo sapiens), Q96LB2; B-score at 10 µM;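 active means calcium response B-score plate-corrected fluorescence ratio at least 3 library SD, with starting fluorescence B-score inside 5 SD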
# Target sequence (Q96LB2 whole entry, looked up): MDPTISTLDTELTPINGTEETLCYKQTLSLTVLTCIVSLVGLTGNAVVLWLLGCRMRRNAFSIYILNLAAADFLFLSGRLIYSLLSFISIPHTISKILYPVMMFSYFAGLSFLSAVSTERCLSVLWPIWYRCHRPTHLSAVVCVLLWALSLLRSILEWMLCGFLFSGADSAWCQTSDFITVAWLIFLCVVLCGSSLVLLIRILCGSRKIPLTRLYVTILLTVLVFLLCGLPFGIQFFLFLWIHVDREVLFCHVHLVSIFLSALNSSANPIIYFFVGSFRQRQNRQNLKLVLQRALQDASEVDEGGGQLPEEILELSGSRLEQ
#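 Material – MrgX1-expressing HEK293 cells · Input – 15,000 cells seeded per well · Dosing – compound as first of three additions · Times – overnight seeding, then 1 h dark dye loading · Measured by – kinetic Fluo-4 NW fluorescence of intracellular calcium · Read-out – B-scored fluorescence response ratio · Benchmarks – positive and negative control wells on each plate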
# RGS4 inh: RGS4 inhibitors, primary screen, cell-based, HEK293 M3R inducible RGS4, calcium flux; Regulator of G-protein signaling 4 (Homo sapiens), P49798; Fluo-4 calcium flux; stronger effect = higher value; triggered by carbachol at its EC20; B-score at 10 µM; hit rate 0.45% among 310,000; AID 463165, 2010;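 active means B-score, a plate-corrected calcium signal, over three deviations above library mean, with baseline fluorescence within five deviations of library mean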;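 further: RGS4 expression induced by doxycycline in cells with stable M3 receptor; B-score is computed from the integrated fluorescence ratio over baseline after carbachol; higher B-score means a larger calcium signal and so more RGS4 inhibition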
# MrgX1 PAM: positive allosteric modulators of MrgX1, primary screen, HEK293 cells, Fluo-4 calcium flux. Mas-related G-protein coupled receptor member X1 (Homo sapiens), Q96LB2. B-score at 10 µM. hit rate 0.63% among 310,000. FDSS; stronger effect = higher value;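 active means plate-corrected calcium response at least 3 library SD above typical, normal starting fluorescence, not activating the receptor alone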;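 further: compound read alongside a low EC10 to EC30 dose of BAM8-22 agonist; peak minus trough fluorescence over baseline measured at the second addition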
# MrgX1 antag: antagonists of human MrgX1 receptor, primary screen, HEK293 cells, Fluo-4 calcium flux; Mas-related G-protein coupled receptor member X1 (Homo sapiens), Q96LB2; BAM8-22 antagonism; stronger effect = lower value; B-score at 10 µM; hit rate 1.3% among 310,000; AID 588676, 2011;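 active means calcium-response B-score plate-corrected more than 3 library SD below zero, starting fluorescence within 5 deviations, no agonist response on first addition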;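 further: peak minus trough fluorescence over baseline after final BAM8-22 challenge near maximal dose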
# RGS4 pot: RGS4 potentiators or activators, primary screen, cell-based, HEK293 M3R inducible RGS4, calcium flux | AID 463111, 2010 | hit rate 0.92% among 310,000 | carbachol calcium flux Fluo4; stronger effect = lower value | B-score at 10 µM;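 active means B-score of the integrated calcium signal more than 4 SD below the library mean, with starting fluorescence not abnormally high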;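 further: negative B-score means reduced calcium response which marks RGS4 activation or potentiation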
#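 test system = M3R-expressing HEK293 line, RGS4 induced by doxycycline | probe or stimulus = carbachol at ECmax as muscarinic agonist stimulus | timing = dye loading 30 min 37 °C, buffer rest 30 min RT | signal = calcium dye Fluo4 fluorescence | evaluation = B score from integrated fluorescence ratio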
# * = called active by the depositor; i = inactive; . = no result given.
SMILES,MrgX1 agonist,RGS4 inh,MrgX1 PAM,MrgX1 antag,RGS4 pot
O=C(/C=C/c1cccc([N+](=O)[O-])c1)N1CCN(c2ccccn2)CC1,i,i,i,i,i
CCOC(=O)C1CCCN(S(=O)(=O)c2cc(Br)cc3c2N(C(=O)C2CC2)CC3)C1 (configuration not stated),i,i,i,i,i
CCOC(=O)COc1ccccc1/C=N\NC(=O)c1cc2c(ccc3ccccc32)o1,i,i,i,i,-8.8*
CC1(C)Cc2ccccc2-c2nc(NCCO)n(-c3ccccc3)c(=O)c21,i,i,i,i,i
COc1cccc2sc(N(CCN(C)C)C(=O)c3ccc4c(c3)CCCC4)nc12,i,i,6.7*,i,i
COc1c(O)c(=O)n2c3ccccc3c3ccnc1c32,i,i,37*,i,i
O=C(COC(=O)CCc1ccc(S(=O)(=O)N2CCOCC2)cc1)NCc1ccccc1,i,i,6.8*,i,i
Cn1nc(CC(=O)NC2CCCCCCCCCCC2)c2ccccc2c1=O,i,i,i,i,i
Cc1cc(C)cc(N(CCC#N)C(=O)COC(=O)c2ccccc2SCC(=O)N2CCCC2)c1,i,i,i,i,-7.1*
CCCCCCCCCCCCCCCC[n+]1cccc(C(=O)N(CC)CC)c1,i,i,i,i,-9.9*
O=C(NC1CCCCC1)c1sc(=S)n2c1[nH]c(=O)c1ccccc12,47*,i,i,i,i
COCc1ccc(CN2CCC(C(=O)Nc3cccc(-c4cccc(Cl)c4)c3)CC2)o1,i,i,i,i,-8.1*
Cc1ccsc1/C=N/NC(=O)c1sccc1C,i,i,i,i,i
O=C1C(Cl)=C(N2CCCCCC2)C(=O)N1c1ccccc1,i,i,i,i,-7.4*
Cn1c(=O)c2nc3ccccc3nc2n(C)c1=O,i,i,i,i,-7.5*
O=C(COC(=O)C1CCN(c2ccc(C(F)(F)F)cn2)CC1)c1ccc(F)cc1,i,i,i,i,i
O=C(/C=C/c1ccccc1)Nc1ccc2c(c1)OCCO2,i,i,i,-4.6*,i
CCCS(=O)(=O)N1CCN(Cc2ccc(OCc3ccccc3)c(OC)c2)CC1,i,i,i,i,i
CCOCc1c(C(=O)Nc2cc(OCC)c(N3CCOCC3)cc2OCC)oc2ccccc12,i,i,i,i,i
COc1ccccc1C(=O)COC(=O)c1ccccc1OCC(=O)Nc1ccc(SC(F)F)cc1,i,i,i,i,-7.8*
CN(C)CCn1c(=N)n(CC(O)c2ccc(Cl)c(Cl)c2)c2ccccc21 (configuration not stated),i,i,i,i,i
CC(C)CNC(=O)c1cccc(NC(=O)CSc2ccccc2)c1,i,i,i,i,i
Nc1nc(-c2ccccc2)c(-c2ccccc2)n1N,i,i,9.3*,i,i
CCN1CCN(c2cc(C(C)(C)C)nc3c(-c4ccccc4)c(C)nn23)CC1,i,i,i,i,i
CSc1ccc(/C=C2\C(=N)N3N=C(CC(=O)N4CCOCC4)SC3=NC2=O)cc1,i,i,11*,i,i
SMILES,MrgX1 agonist,RGS4 inh,MrgX1 PAM,MrgX1 antag,RGS4 pot
CCCN1CCN(CCCNC(=O)Cn2cc3c(n2)CCCC3)CC1,i,i,i,i,i
O=C(CN1C(=O)S/C(=C\c2cc(Cl)c(O)c(Cl)c2)C1=O)Nc1ccccc1,27*,i,i,i,i
COc1ccc(C(=O)COC(=O)C(CCSC)NS(=O)(=O)c2ccc(Cl)cc2)cc1 (configuration not stated),i,i,i,i,i
Nc1nc(SCC(=O)Nc2c(Br)cc([N+](=O)[O-])cc2Br)n[nH]1,i,i,i,i,i
COC(=O)c1ccc(CN2CCC(CO)(CCOc3ccccc3)CC2)cc1,i,i,i,i,-7*
COC(=O)c1[nH]c2ccccc2c1NC(=O)CNC1CCCCC1,i,i,i,i,-7*
CN1C2CCC1/C(=C/c1cccn1C)C(=O)/C2=C\c1cccn1C,i,i,i,i,i
O=C(Nc1cccc(-c2cccc(Cl)c2)c1)C1CCN(CC2CCOC2)CC1 (configuration not stated),i,i,i,i,i
